Experimental data reported in ChEMBL document CHEMBL1148671, “Synthesis and antibacterial activity of C12 des-methyl ketolides” (2006).
≈ marks a conversion by molar mass, not a printed value.

How the values were obtained:
Assay type in all cases: functional
Haemophilus influenzae [1] = assay: Antibacterial activity against Haemophilus influenzae 2762 by broth microdilution method
Method in brief: (§1)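 In vitro activity was read as the minimum inhibitory concentration (MIC) by broth microdilution and reported in μg/mL. The S. pneumoniae panel included erythromycin-resistant strains carrying mef or erm genes. Telithromycin and clarithromycin were run as comparators in every assay.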

Staphylococcus aureus [2] = assay: Antibacterial activity against Staphylococcus aureus 33591 by broth microdilution method; method in brief: as §1
Streptococcus pneumoniae [3] = assay: Antibacterial activity against erythromycin-resistant Streptococcus pneumoniae mef 5654 by broth microdilution method
Enterococcus faecalis [4] = assay: Antibacterial activity against Enterococcus faecalis 29212 by broth microdilution method; method in brief: as §1
Streptococcus pyogenes = assay: Antibacterial activity against Streptococcus pyogenes 8668 by broth microdilution method; method in brief: as §1
[5] = system: Staphylococcus epidermidis; assay: Antibacterial activity against Staphylococcus epidermidis 14990 by broth microdilution method; method in brief: as §1
Haemophilus influenzae [6] = assay: Antibacterial activity against Haemophilus influenzae 49247 by broth microdilution method; method in brief: as §1
Staphylococcus aureus [7] = assay: Antibacterial activity against Staphylococcus aureus 29213 by broth microdilution method; conditions: ATCC29213; method in brief: as §1
Streptococcus pneumoniae [8] = assay: Antibacterial activity against erythromycin-resistant Streptococcus pneumoniae erm 6849 by broth microdilution method
Streptococcus pneumoniae [9] = assay: Antibacterial activity against Streptococcus pneumoniae 280-962 by broth microdilution method; method in brief: as §1
Streptococcus pneumoniae [10] = assay: Antibacterial activity against Streptococcus pneumoniae 297-749 by broth microdilution method; method in brief: as §1
Enterococcus faecalis [11] = assay: Antibacterial activity against Enterococcus faecalis bc11148-2 by broth microdilution method; method in brief: as §1
Streptococcus pneumoniae [12] = assay: Antibacterial activity against Streptococcus pneumoniae 49619 by broth microdilution method; method in brief: as §1
[13] = system: Staphylococcus epidermidis; assay: Antibacterial activity against Staphylococcus epidermidis f50654 by broth microdilution method; method in brief: as §1
Streptococcus pneumoniae [14] = assay: Antibacterial activity against erythromycin-resistant Streptococcus pneumoniae mef S 3427 by broth microdilution method

Row | SMILES | MIC (Haemophilus influenzae [1]) [µg/mL] | MIC (Staphylococcus aureus [2]) [µg/mL] | MIC (Streptococcus pneumoniae [3]) [µg/mL] | MIC (Enterococcus faecalis [4]) [µg/mL] | MIC (Streptococcus pyogenes) [µg/mL] | MIC [5] [µg/mL] | MIC (Haemophilus influenzae [6]) [µg/mL] | MIC (Staphylococcus aureus [7]) [µg/mL] | MIC (Streptococcus pneumoniae [8]) [µg/mL] | MIC (Streptococcus pneumoniae [9]) [µg/mL] | MIC (Streptococcus pneumoniae [10]) [µg/mL] | MIC (Enterococcus faecalis [11]) [µg/mL] | MIC (Streptococcus pneumoniae [12]) [µg/mL] | MIC [13] [µg/mL] | MIC (Streptococcus pneumoniae [14]) [µg/mL]
1 | CC[C@H]1OC(=O)[C@H](C)C(=O)[C@H](C)[C@@H](O[C@@H]2O[C@H](C)C[C@H](N(C)C)[C@H]2O)[C@](C)(OC)C[C@@H](C)C(=O)[C@H](C)[C@@H]2[C@@H]1OC(=O)N2CCCCc1ccc(-c2cncnc2)s1 | 3.13 (≈ 3.84 µM) | > 50 | 0.4 (≈ 0.491 µM) | ≤ 0.05 | ≤ 0.05 | 0.2 (≈ 0.245 µM) | 12.5 (≈ 15.3 µM) | 0.2 (≈ 0.245 µM) | > 50 | ≤ 0.05 | ≤ 0.05 | > 50 | ≤ 0.05 | 0.2 (≈ 0.245 µM) | 
2 | CC[C@H]1OC(=O)[C@H](C)C(=O)[C@H](C)[C@@H](O[C@@H]2O[C@H](C)C[C@H](N(C)C)[C@H]2O)[C@](C)(OC)C[C@@H](C)C(=O)[C@H](C)[C@@H]2[C@@H]1OC(=O)N2CCCCc1cnc(-c2cccnc2)s1 | 1.56 (≈ 1.91 µM) | > 50 | 0.78 (≈ 0.957 µM) | ≤ 0.05 | ≤ 0.05 | 0.2 (≈ 0.245 µM) | 6.25 (≈ 7.67 µM) | 0.2 (≈ 0.245 µM) | 25 (≈ 30.7 µM) | ≤ 0.05 | ≤ 0.05 | 3.13 (≈ 3.84 µM) | ≤ 0.05 | 0.1 (≈ 0.123 µM) | 0.1 (≈ 0.123 µM)
3 | CC[C@H]1OC(=O)[C@H](C)C(=O)[C@H](C)[C@@H](O[C@@H]2O[C@H](C)C[C@H](N(C)C)[C@H]2O)[C@](C)(OC)C[C@@H](C)C(=O)[C@H](C)[C@@H]2[C@@H]1OC(=O)N2CCCCc1ccc(-c2cccnc2)s1 | 3.13 (≈ 3.84 µM) | 50 (≈ 61.4 µM) | 0.4 (≈ 0.491 µM) | ≤ 0.05 | ≤ 0.05 | 0.2 (≈ 0.246 µM) | 12.5 (≈ 15.4 µM) | 0.2 (≈ 0.246 µM) | 6.25 (≈ 7.68 µM) | ≤ 0.05 | ≤ 0.05 | 25 (≈ 30.7 µM) | ≤ 0.05 | 0.1 (≈ 0.123 µM) | 0.1 (≈ 0.123 µM)
4 | CC[C@H]1OC(=O)[C@H](C)C(=O)[C@H](C)[C@@H](O[C@@H]2O[C@H](C)C[C@H](N(C)C)[C@H]2O)[C@](C)(OC)C[C@@H](C)C(=O)[C@H](C)[C@@H]2[C@@H]1OC(=O)N2CCCCn1cnc(-c2cccnc2)c1 | 0.78 (≈ 0.977 µM) | > 50 | 1.56 (≈ 1.95 µM) | 0.1 (≈ 0.125 µM) | ≤ 0.05 | 0.78 (≈ 0.977 µM) | 6.25 (≈ 7.83 µM) | 0.2 (≈ 0.251 µM) | 0.2 (≈ 0.251 µM) | ≤ 0.05 | ≤ 0.05 | > 50 | ≤ 0.05 | 0.2 (≈ 0.251 µM) | 0.2 (≈ 0.251 µM)
5 | CC[C@H]1OC(=O)[C@H](C)C(=O)[C@H](C)[C@@H](O[C@@H]2O[C@H](C)C[C@H](N(C)C)[C@H]2O)[C@](C)(OC)C[C@@H](C)C(=O)[C@H](C)[C@@H]2[C@@H]1OC(=O)N2CCCCc1ncc(-c2cccc(N)c2)s1 | 1.56 (≈ 1.88 µM) | > 50 | 0.78 (≈ 0.941 µM) | 0.2 (≈ 0.241 µM) | ≤ 0.05 | 0.4 (≈ 0.482 µM) | 6.25 (≈ 7.54 µM) | 0.4 (≈ 0.482 µM) | 50 (≈ 60.3 µM) | ≤ 0.05 | ≤ 0.05 | 3.13 (≈ 3.78 µM) | ≤ 0.05 | 0.2 (≈ 0.241 µM) | 
6 | CC[C@H]1OC(=O)[C@H](C)C(=O)[C@H](C)[C@@H](O[C@@H]2O[C@H](C)C[C@H](N(C)C)[C@H]2O)[C@](C)(OC)C[C@@H](C)C(=O)[C@H](C)[C@@H]2[C@@H]1OC(=O)N2CCCCn1cnc2ncccc21 |  | > 50 | 3.13 (≈ 4.05 µM) | 0.1 (≈ 0.13 µM) | ≤ 0.05 | 0.4 (≈ 0.518 µM) | 3.13 (≈ 4.05 µM) | 0.4 (≈ 0.518 µM) | 0.78 (≈ 1.01 µM) | ≤ 0.05 | ≤ 0.05 | > 50 | ≤ 0.05 | 0.4 (≈ 0.518 µM) | 0.4 (≈ 0.518 µM)
7 | CC[C@H]1OC(=O)[C@H](C)C(=O)[C@H](C)[C@@H](O[C@@H]2O[C@H](C)C[C@H](N(C)C)[C@H]2O)[C@](C)(OC)C[C@@H](C)C(=O)[C@H](C)[C@@H]2[C@@H]1OC(=O)N2CCCCc1ccnc2ccccc12 |  | > 50 | 0.1 (≈ 0.128 µM) | ≤ 0.05 | ≤ 0.05 | 0.1 (≈ 0.128 µM) | 1.56 (≈ 1.99 µM) | 0.1 (≈ 0.128 µM) | 6.25 (≈ 7.99 µM) | ≤ 0.05 | ≤ 0.05 | > 50 | ≤ 0.05 | 0.1 (≈ 0.128 µM) | 
8 | CC[C@H]1OC(=O)[C@H](C)C(=O)[C@H](C)[C@@H](O[C@@H]2O[C@H](C)C[C@H](N(C)C)[C@H]2O)[C@](C)(OC)C[C@@H](C)C(=O)[C@H](C)[C@H]2N(CCCCn3cnc(-c4cccnc4)c3)C(=O)O[C@]12C [TELITHROMYCIN] |  |  | 0.4 (≈ 0.493 µM) |  |  |  |  |  |  |  |  |  |  |  | 
